Values after ≈ are worked out from the molar mass of the structure shown.
What was measured:
[1] = Half life was measured as degradation by HPLC analysis.; assay type: ADME
Citrobacter freundii = test: In vitro minimum inhibitory concentration was measured against Citrobacter freundii BS-16 (beta lactamase producer) strain.; assay type: functional
Summary of the method: (§1)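 MICs were determined by agar dilution with 2-fold dilutions giving final 128–0.0156 µg/mL, extended to 0.000977 µg/mL where needed. Streptococci were tested on brain heart infusion agar plus 20 units/mL catalase, Proteus on Mueller-Hinton with 3% agar, and others on Mueller-Hinton agar. Inocula were 100-fold-diluted overnight cultures, about 3 × 10^4 CFU/spot, read after overnight incubation at 36 °C.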

Klebsiella pneumoniae [2] = test: Tested for its efficacy against systemic murine infection caused by Klebsiella pneumoniae A; assay type: functional
Summary of the method: (§2)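 CD1 Swiss albino mice (18-20 g) were infected intraperitoneally with 0.5 mL of diluted culture. Within 5 min they received 1.0 mL test solution subcutaneously at the dorsal neck, in dilutions spanning 250–0.05 mg/kg. P. aeruginosa groups received a second dose at 3 h. Groups were six mice. ED50 was calculated by Reed–Muench interpolation of cumulative survival.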

[3] = target: T1, Peptidoglycan D,D-transpeptidase MrdA (Escherichia coli K-12) (UniProt P0AD65); test: Affinity for penicillin binding protein 2 of Escherichia coli UB1005 (DC0) was evaluated.; set-up: unit not given here
T1 sequence (whole entry): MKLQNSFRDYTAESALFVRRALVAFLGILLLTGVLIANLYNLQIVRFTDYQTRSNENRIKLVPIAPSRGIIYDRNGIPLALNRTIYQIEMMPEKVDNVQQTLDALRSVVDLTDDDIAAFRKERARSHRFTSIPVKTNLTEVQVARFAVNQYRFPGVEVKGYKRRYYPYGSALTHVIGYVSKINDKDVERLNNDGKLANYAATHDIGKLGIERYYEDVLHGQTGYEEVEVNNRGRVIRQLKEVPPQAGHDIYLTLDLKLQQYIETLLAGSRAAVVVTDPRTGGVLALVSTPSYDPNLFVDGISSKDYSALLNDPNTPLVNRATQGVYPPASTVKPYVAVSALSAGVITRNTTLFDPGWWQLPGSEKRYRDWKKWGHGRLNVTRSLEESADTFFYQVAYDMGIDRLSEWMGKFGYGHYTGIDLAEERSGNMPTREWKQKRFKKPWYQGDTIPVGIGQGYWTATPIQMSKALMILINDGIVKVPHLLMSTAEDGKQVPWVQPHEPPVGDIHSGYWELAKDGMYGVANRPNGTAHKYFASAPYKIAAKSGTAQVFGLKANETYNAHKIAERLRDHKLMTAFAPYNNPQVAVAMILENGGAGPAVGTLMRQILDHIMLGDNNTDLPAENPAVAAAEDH
Summary of the method: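 Solubilised membranes from sonicated E. coli UB1005 served as the binding-protein source. Binding was read as inhibition of [14C]penicillin G binding.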

Proteus mirabilis [4] = test: In vitro minimum inhibitory concentration was measured against Proteus mirabilis 90 strain.; assay type: functional
Summary of the method: (§3)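 Streptococci were tested on brain heart infusion agar plus 20 units/mL catalase, Proteus on Mueller-Hinton with 3% agar, and others on Mueller-Hinton agar. Inocula were 100-fold-diluted overnight cultures, about 3 × 10^4 CFU/spot, read after overnight incubation at 36 °C.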

Pseudomonas aeruginosa [5] = test: In vitro minimum inhibitory concentration was measured against Pseudomonas aeruginosa 18S/H strain.; assay type: functional; summary of the method: as §3
Pseudomonas aeruginosa [6] = test: Tested for its efficacy against systemic murine infection caused by Pseudomonas aeruginosa 8780.; assay type: functional; summary of the method: as §2
Streptococcus pneumoniae [7] = test: Tested for its efficacy against systemic murine infection caused by Streptococcus pneumoniae 6301.; assay type: functional; summary of the method: as §2
Serratia marcescens [8] = test: Tested for its efficacy against systemic murine infection caused by Serratia marcescens SM.; assay type: functional; summary of the method: as §2
Staphylococcus aureus [9] = test: In vitro minimum inhibitory concentration was measured against Staphylococcus aureus 753 (Methicillin resistant) strain.; assay type: functional
Streptococcus pneumoniae [10] = test: In vitro minimum inhibitory concentration was measured against Streptococcus pneumoniae 6301 strain; assay type: functional; summary of the method: as §3
Staphylococcus aureus [11] = test: Tested for its efficacy against systemic murine infection caused by Staphylococcus aureus smith.; assay type: functional; summary of the method: as §2
Streptococcus pyogenes [12] = test: In vitro minimum inhibitory concentration was measured against Streptococcus pyogenes 4 strain.; assay type: functional; summary of the method: as §3
Escherichia coli = test: Minimum inhibitory concentration for DC2, a permeability mutant; summary of the method: as §1
Enterobacter cloacae [13] = test: Tested for its efficacy against systemic murine infection caused by Enterobacter cloacae 5699.; assay type: functional
[14] = tested on: Penicillin-binding protein 3 (Escherichia coli); test: Affinity for penicillin binding protein 3 of Escherichia coli UB1005 (DC0) was evaluated.; set-up: unit not given here
Enterobacter cloacae [15] = test: tested for its efficacy against systemic murine infection caused by Enterobacter cloacae 5699.; assay type: functional; summary of the method: as §2
Klebsiella pneumoniae [16] = test: tested for its efficacy against systemic murine infection caused by Klebsiella pneumoniae A; assay type: functional; summary of the method: as §2
Proteus mirabilis [17] = test: In vitro minimum inhibitory concentration was measured against Proteus mirabilis 90 strain.; (</=); assay type: functional; summary of the method: as §1
Staphylococcus aureus [18] = test: tested for its efficacy against systemic murine infection caused by Staphylococcus aureus smith.; assay type: functional; summary of the method: as §2
Streptococcus pneumoniae [19] = test: tested for its efficacy against systemic murine infection caused by Streptococcus pneumoniae 6301.; assay type: functional; summary of the method: as §2
Serratia marcescens [20] = test: tested for its efficacy against systemic murine infection caused by Serratia marcescens SM.; assay type: functional; summary of the method: as §2
Streptococcus pneumoniae [21] = test: In vitro minimum inhibitory concentration was measured against Streptococcus pneumoniae 6301 strain.; (</=); assay type: functional; summary of the method: as §1
Streptococcus pyogenes [22] = test: In vitro minimum inhibitory concentration was measured against Streptococcus pyogenes 4 strain.; (</=); assay type: functional; summary of the method: as §1
Pseudomonas aeruginosa [23] = test: tested for its efficacy against systemic murine infection caused by Pseudomonas aeruginosa 8780.

`CO/N=C(\C(=O)N[C@@H]1C(=O)N2C(C(=O)O)=C(CN3CCN(c4cc5c(cc4F)c(=O)c(C(=O)O)cn5C4CC4)CC3)CS[C@H]12)c1csc(N)n1` gave a half-life [1] of 144 h, an MIC (Citrobacter freundii) of 0.125 µg/mL (≈ 0.172 µM) and an ED50 (Klebsiella pneumoniae [2]) of 25 mg/kg. It also gave a Binding affinity [3] of 100, an MIC (Proteus mirabilis [4]) of 2 µg/mL (≈ 2.75 µM) and an MIC (Pseudomonas aeruginosa [5]) of 2 µg/mL (≈ 2.75 µM). The ED50 (Pseudomonas aeruginosa [6]) was 38 mg/kg, the ED50 (Streptococcus pneumoniae [7]) was 54 mg/kg and the ED50 (Serratia marcescens [8]) was 25 mg/kg. The MIC (Staphylococcus aureus [9]) was 4 µg/mL (≈ 5.5 µM), the MIC (Streptococcus pneumoniae [10]) was 0.063 µg/mL (≈ 0.0867 µM) and the ED50 (Staphylococcus aureus [11]) was greater than 100 mg/kg. The MIC (Streptococcus pyogenes [12]) was 0.063 µg/mL (≈ 0.0867 µM), the MIC (Escherichia coli) was 0.063 µg/mL (≈ 0.0867 µM) and the ED50 (Enterobacter cloacae [13]) was 14 mg/kg. The Binding affinity [14] was 0.5.

With `CO/N=C(\C(=O)N[C@@H]1C(=O)N2C(C(=O)O)=C(COC(C)=O)CS[C@H]12)c1csc(N)n1` [CEFOTAXIME] the MIC (Citrobacter freundii) was 32 µg/mL (≈ 70.3 µM), the ED50 (Enterobacter cloacae [15]) was 50 mg/kg and the ED50 (Klebsiella pneumoniae [16]) was 45 mg/kg. It also gave a Binding affinity [3] of 100, an MIC (Proteus mirabilis [17]) of less than 0.016 µg/mL and an MIC (Pseudomonas aeruginosa [5]) of 128 µg/mL (≈ 281 µM). The ED50 (Staphylococcus aureus [18]) was 6 mg/kg, the ED50 (Streptococcus pneumoniae [19]) was 69 mg/kg and the ED50 (Serratia marcescens [20]) was less than 25 mg/kg. For the same molecule, the MIC (Staphylococcus aureus [9]) was greater than 128 µg/mL, the MIC (Streptococcus pneumoniae [21]) was less than 0.016 µg/mL and the MIC (Streptococcus pyogenes [22]) was no more than 0.016 µg/mL. The MIC (Escherichia coli) was less than 0.016 µg/mL and the ED50 (Pseudomonas aeruginosa [23]) was greater than 250 mg/kg.
